Reference: ChEMBL document CHEMBL5036358, “The Flavonoid Baicalein Negatively Regulates Progesterone Target Genes in the Uterus in Vivo” (J Nat Prod, 2022)
Activity calls are given as the source filed them. The calls are words filed in the database; no cut-off is given here.

Key:
Glucocorticoid receptor = target: T1, Glucocorticoid receptor (Homo sapiens, UniProt P04150); test: Competitive inhibition of glucocorticoid receptor (unknown origin) by fluorescence polarization based competition assay
T1 sequence (P04150 whole entry): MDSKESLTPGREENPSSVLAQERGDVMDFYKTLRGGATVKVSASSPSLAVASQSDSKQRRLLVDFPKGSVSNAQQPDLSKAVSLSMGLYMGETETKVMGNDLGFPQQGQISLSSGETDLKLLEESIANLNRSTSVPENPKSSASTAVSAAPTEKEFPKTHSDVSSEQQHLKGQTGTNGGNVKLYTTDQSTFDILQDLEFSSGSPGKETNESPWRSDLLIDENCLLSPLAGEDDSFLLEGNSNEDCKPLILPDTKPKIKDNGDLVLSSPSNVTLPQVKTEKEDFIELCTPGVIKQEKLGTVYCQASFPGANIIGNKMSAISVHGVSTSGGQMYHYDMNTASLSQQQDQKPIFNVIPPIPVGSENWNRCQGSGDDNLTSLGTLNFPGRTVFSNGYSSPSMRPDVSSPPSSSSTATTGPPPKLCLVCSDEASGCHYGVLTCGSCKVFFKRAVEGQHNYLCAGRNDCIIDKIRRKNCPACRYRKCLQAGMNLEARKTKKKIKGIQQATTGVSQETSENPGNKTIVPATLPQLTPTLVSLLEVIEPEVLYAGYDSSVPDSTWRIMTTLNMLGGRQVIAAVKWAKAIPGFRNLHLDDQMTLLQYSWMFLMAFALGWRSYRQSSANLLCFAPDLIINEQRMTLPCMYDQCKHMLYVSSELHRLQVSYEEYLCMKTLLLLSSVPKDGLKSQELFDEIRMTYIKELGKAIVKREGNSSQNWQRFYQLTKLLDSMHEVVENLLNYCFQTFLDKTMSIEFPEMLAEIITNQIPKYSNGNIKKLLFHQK

Mus musculus [1] = test: Effect on P4 induced GR expression in CD-1 mouse uterine stroma at 25 mg/kg, ip for 7 days by immunohistochemical analysis; type: functional, organism-based; settings: time 7.0 day
Summary of the method: (§1)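 Ovariectomized CD-1 mice (n=5/group) were dosed ip for 7 days with 10% DMSO, 1 mg/kg P4, 25 mg/kg compound, 1 mg/kg P4 plus 25 mg/kg compound, or 1 mg/kg P4 plus 10 mg/kg RU486. Uterine sections (5 μm) were processed with citrate retrieval and overnight 4 °C primary antibodies: GR 1:100; PR, HAND2 and ZBTB16 1:200. Staining used biotinylated secondary, ABC and DAB, and was assessed qualitatively.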

Mus musculus [2] = test: Inhibition of PR induced ZBTB16 expression in CD-1 mouse uterus at 25 mg/kg,ip for 7 days by Immunohistochemical staining method; type: functional, organism-based; settings: time 7.0 day; summary of the method: as §1
Mus musculus [3] = test: Effect on GR expression in CD-1 mouse uterine luminal epithelium at 25 mg/kg, ip for 7 days by immunohistochemical analysis; type: functional, organism-based; settings: Uterine lumen, time 7.0 day; summary of the method: as §1
[4] = Toxicity in P4 induced CD-1 mouse assessed as effect on body weight at 25 mg/kg, ip for 7 days (Rvb= 30g); type: organism-based; settings: in vivo, 168 h, time 7 day
Mus musculus [5] = test: Effect on P4 induced GR expression in CD-1 mouse uterine luminal epithelium at 25 mg/kg, ip for 7 days by immunohistochemical analysis; type: functional, organism-based; settings: Uterine lumen, time 7.0 day; summary of the method: as §1
Mus musculus [6] = test: Effect on PR protein level in CD-1 mouse uterus at 25 mg/kg, ip for 7 days by immunohistochemical staining method; type: functional, organism-based; settings: time 7.0 day; summary of the method: as §1
Mus musculus [7] = test: Upregulation of P4 induced HAND2 expression in CD-1 mouse uterus at 25 mg/kg, ip for 7 days by immunohistochemical staining method; type: functional, organism-based; settings: time 7.0 day, in the assay text read “Downregulation” for “Upregulation”; summary of the method: as §1
Progesterone receptor = target: T2, Progesterone receptor (Homo sapiens, UniProt P06401); test: Competitive inhibition of progesterone receptor (unknown origin) by fluorescence polarization based competition assay
T2 sequence (P06401 whole entry): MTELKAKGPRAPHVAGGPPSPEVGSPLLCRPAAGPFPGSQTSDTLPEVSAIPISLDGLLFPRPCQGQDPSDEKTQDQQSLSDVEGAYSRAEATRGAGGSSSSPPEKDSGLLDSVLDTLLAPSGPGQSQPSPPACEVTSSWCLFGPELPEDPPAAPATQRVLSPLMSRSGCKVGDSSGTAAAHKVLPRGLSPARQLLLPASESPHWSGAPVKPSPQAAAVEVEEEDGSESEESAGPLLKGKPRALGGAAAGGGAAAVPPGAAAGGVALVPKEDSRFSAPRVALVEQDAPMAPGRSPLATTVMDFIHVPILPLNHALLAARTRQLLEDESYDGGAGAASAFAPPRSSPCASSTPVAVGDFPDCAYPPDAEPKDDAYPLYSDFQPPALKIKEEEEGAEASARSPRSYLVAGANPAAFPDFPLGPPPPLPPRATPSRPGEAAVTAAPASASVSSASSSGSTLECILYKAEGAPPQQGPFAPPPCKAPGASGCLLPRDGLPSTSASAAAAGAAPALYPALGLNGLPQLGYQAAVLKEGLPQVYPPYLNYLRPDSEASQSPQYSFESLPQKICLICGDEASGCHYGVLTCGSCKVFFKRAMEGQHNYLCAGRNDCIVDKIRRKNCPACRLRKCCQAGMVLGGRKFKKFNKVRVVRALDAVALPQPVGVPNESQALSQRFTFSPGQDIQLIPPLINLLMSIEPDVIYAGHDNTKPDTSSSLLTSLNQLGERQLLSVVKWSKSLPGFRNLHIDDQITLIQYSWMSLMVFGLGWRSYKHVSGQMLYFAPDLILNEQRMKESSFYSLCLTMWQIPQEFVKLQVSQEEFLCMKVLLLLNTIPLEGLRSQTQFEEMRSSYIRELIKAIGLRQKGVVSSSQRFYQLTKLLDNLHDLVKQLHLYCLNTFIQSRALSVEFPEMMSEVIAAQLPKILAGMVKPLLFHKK

[8] = Toxicity in CD-1 mouse assessed as effect on uterus weight at 25 mg/kg,ip for 7 days (Rvb= 0.033g); type: organism-based; settings: in vivo, 168 h, time 7 day
[9] = Toxicity in P4 induced CD-1 mouse assessed as effect on MG weight at 25 mg/kg, ip for 7 days (Rvb= 0.22g); type: organism-based; settings: in vivo, 168 h, time 7 day
[10] = Toxicity in CD-1 mouse assessed as effect on liver weight at 25 mg/kg, ip for 7 days (Rvb= 1.3 g); type: organism-based; settings: in vivo, 168 h, time 7 day
[11] = Toxicity in CD-1 mouse assessed as effect on glucose level at 25 mg/kg, ip for 7 days (Rvb=231.6 mg/dL); type: organism-based; settings: in vivo, 168 h, time 7 day
Mus musculus [12] = test: Effect on P4 induced PR protein level in CD-1 mouse uterus at 25 mg/kg, ip for 7 days by immunohistochemical staining method; type: functional, organism-based; settings: time 7.0 day; summary of the method: as §1
[13] = Toxicity in CD-1 mouse assessed as effect on MG weight at 25 mg/kg, ip for 7 days (Rvb= 0.22g); type: organism-based; settings: in vivo, 168 h, time 7 day
[14] = Antiproliferative activity against CD-1 mouse uterine epithelial cell at 25 mg/kg, ip for 7 days by immunohistochemistry method; type: functional; settings: time 7 day
Summary of the method: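 Ovariectomized CD-1 mice (n=5/group) received ip 10% DMSO vehicle, 1 mg/kg P4, 25 mg/kg compound, or P4 plus compound daily for 7 days. Formalin-fixed, paraffin 5 μm uterine sections underwent citrate antigen retrieval (100 °C, 30 min), then PCNA IHC (1:200, overnight 4 °C), ABC/DAB and hematoxylin counterstain. Read-out was the percentage of PCNA-positive luminal epithelial cells.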

Mus musculus [15] = test: Upregulation of HAND2 expression in CD-1 mouse uterus at 25 mg/kg, ip for 7 days by immunohistochemical staining method; settings: time 7.0 day
Mus musculus [16] = test: Effect on GR expression in CD-1 mouse uterine stroma at 25 mg/kg, ip for 7 days by immunohistochemical analysis; type: functional, organism-based; settings: time 7.0 day; summary of the method: as §1
Mus musculus [17] = test: Inhibition of ZBTB16 expression in CD-1 mouse uterus at 25 mg/kg, ip for 7 days by Immunohistochemical staining method; type: functional, organism-based; settings: time 7.0 day; summary of the method: as §1
[18] = Toxicity in P4 induced CD-1 mouse assessed as effect on uterus weight at 25 mg/kg,ip for 7 days (Rvb= 0.033g); type: organism-based; settings: in vivo, 168 h, time 7 day
[19] = Toxicity in CD-1 mouse assessed as effect on body weight at 25 mg/kg, ip for 7 days (Rvb= 30g); type: organism-based; settings: in vivo, 168 h, time 7 day
[20] = Toxicity in P4 induced CD-1 mouse assessed as effect on liver weight at 25 mg/kg, ip for 7 days (Rvb= 1.3 g); type: organism-based; settings: in vivo, 168 h, time 7 day
[21] = Toxicity in P4 induced CD-1 mouse assessed as effect on glucose level at 25 mg/kg, ip for 7 days (Rvb=231.6 mg/dL); type: organism-based; settings: in vivo, 168 h, time 7 day
[22] = Toxicity in P4 induced CD-1 mouse assessed as effect on liver weight at 10 mg/kg, ip for 7 days (Rvb= 1.3 g); type: organism-based; settings: in vivo, 168 h, time 7 day
[23] = Toxicity in P4 induced CD-1 mouse assessed as effect on glucose level at 10 mg/kg, ip for 7 days (Rvb=231.6 mg/dL); type: organism-based; settings: in vivo, 168 h, time 7 day
[24] = Toxicity in P4 induced CD-1 mouse assessed as effect on MG weight at 10 mg/kg, ip for 7 days (Rvb= 0.22g); type: organism-based; settings: in vivo, 168 h, time 7 day
Mus musculus [25] = test: Upregulation of P4 induced HAND2 expression in CD-1 mouse uterus at 10 mg/kg, ip for 7 days by immunohistochemical staining method; type: functional, organism-based; settings: time 7.0 day
Mus musculus [26] = test: Effect on P4 induced PR protein level in CD-1 mouse uterus at 10 mg/kg, ip for 7 days by immunohistochemical staining method; type: functional, organism-based; settings: time 7.0 day
[27] = Toxicity in P4 induced CD-1 mouse assessed as effect on uterus weight at 10 mg/kg,ip for 7 days (Rvb= 0.033g); type: organism-based; settings: in vivo, 168 h, time 7 day
[28] = Toxicity in P4 induced CD-1 mouse assessed as effect on body weight at 10 mg/kg, ip for 7 days (Rvb= 30g); type: organism-based; settings: in vivo, 168 h, time 7 day
Mus musculus [29] = test: Effect on P4 induced GR expression in CD-1 mouse uterine luminal epithelium at 10 mg/kg, ip for 7 days by immunohistochemical analysis; type: functional, organism-based; settings: Uterine lumen, time 7.0 day; summary of the method: as §1
Mus musculus [30] = test: Effect on P4 induced GR expression in CD-1 mouse uterine stroma at 10 mg/kg, ip for 7 days by immunohistochemical analysis; type: functional, organism-based; settings: time 7.0 day; summary of the method: as §1
Mus musculus [31] = test: Effect on GR expression in CD-1 mouse uterine stromal at 1 mg/kg, ip for 7 days by immunohistochemical staining analysis; type: functional, organism-based; settings: Stroma, time 7.0 day
Summary of the method: (§2)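 Ovariectomized CD-1 mice, 5 per group, dosed IP daily for 7 days: 10% DMSO vehicle, progesterone 1 mg/kg, baicalein 25 mg/kg, P4 1 mg/kg + baicalein 25 mg/kg, or P4 1 mg/kg + RU486 10 mg/kg. One uterine horn formalin-fixed, paraffin-embedded, cut at 5 μm. IHC: citrate antigen retrieval at 100 °C, primary antibody overnight at 4 °C, ABC/DAB, hematoxylin counterstain. For PCNA, the percentage of proliferating luminal epithelial cells was counted.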

Mus musculus [32] = test: Inhibition of ZBTB16 expression in CD-1 mouse uterus at 1 mg/kg, ip for 7 days by Immunohistochemical staining method; type: functional, organism-based; settings: time 7.0 day; summary of the method: as §2
[33] = Antiproliferative activity against CD-1 mouse uterine epithelial cell at 1 mg/kg, ip for 7 days by immunohistochemistry method; type: functional; settings: time 7 day; summary of the method: as §2
Mus musculus [34] = test: Effect on PR protein level in CD-1 mouse uterus at 1 mg/kg, ip for 7 days by immunohistochemical; type: functional, organism-based; settings: time 7.0 day; summary of the method: as §2

O=c1cc(-c2ccccc2)oc2cc(O)c(O)c(O)c12 [BAICALEIN]
IC50 (Glucocorticoid receptor): 19 µM
Activity (Mus musculus [1]): Active
inhibition (Mus musculus [2]): Active
Activity (Mus musculus [3]): inactive
Activity [4]: 30 g
Activity (Mus musculus [5]): Active
Activity (Mus musculus [6]): inactive
Activity (Mus musculus [7]): Active
IC50 (Progesterone receptor): 15 µM
Activity [8]: 0.026 g
Activity [9]: 0.23 g
Activity [10]: 1.4 g
Activity [11]: 196.2 mg/dL
Activity (Mus musculus [12]): inactive
Activity [13]: 0.26 g
Activity [14]: 47%
Activity (Mus musculus [15]): inactive
Activity (Mus musculus [16]): inactive
inhibition (Mus musculus [17]): inactive
Activity [18]: 0.024 g
Activity [19]: 30 g
Activity [20]: 1.2 g
Activity [21]: 179.8 mg/dL

CC#C[C@]1(O)CC[C@H]2[C@@H]3CCC4=CC(=O)CCC4=C3[C@@H](c3ccc(N(C)C)cc3)C[C@@]21C [MIFEPRISTONE]
Activity [22]: 1.2 g
Activity [23]: 198.2 mg/dL
Activity [24]: 0.17 g
Activity (Mus musculus [25]): inactive
Activity (Mus musculus [26]): inactive
Activity [27]: 0.021 g
Activity [28]: 29 g
Activity (Mus musculus [29]): Active
Activity (Mus musculus [30]): Active

CC(=O)[C@H]1CC[C@H]2[C@@H]3CCC4=CC(=O)CC[C@]4(C)[C@H]3CC[C@]12C [PROGESTERONE]
Activity (Mus musculus [31]): Active
inhibition (Mus musculus [32]): inactive
Activity [8]: 0.021 g
Activity [10]: 1.4 g
Activity [11]: 209.4 mg/dL
Activity [33]: 7%
Activity [13]: 0.24 g
Activity (Mus musculus [34]): inactive
Activity [19]: 30 g
